PubChem BioAssay AID624033 (Broad Institute, 2012)
Activity calls are given as the source filed them.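 Rule for the calls: active = raises 665 nm absorbance to half the iron-handling mutant's effect in both replicates, half-effect dose under 50 µM; inactive = the rest.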

Test system: not listed separately
Experiment: siderophore output inhibition in Pseudomonas aeruginosa – Chrome Azurol S readout, dry powder samples, orthogonal assay for PvdQ inhibitor project, dose response (AID 624033)
Conditions: P. aeruginosa pyoverdine, CAS absorbance 665 nm, 6 h
Method in brief: (§1)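 Compound dosing: 10-point twofold dilution series, top dose 125 µM; Measured by: Chrome Azurol S absorbance at 665 nm in supernatant; Schedule: 6 h compound culture, 30 °C, then 30 min CAS dye.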

Q: With `COCCOCCC(C#N)c1ccc(F)cc1` (stereo unspecified) as the compound, how does the outcome read?
A: inactive

Q: Which outcome does the source give for `CN(C)CCCC(C#N)c1ccc(F)cc1` (stereo unspecified) here?
A: inactive

Q: With `COCCC(C#N)c1ccc(F)cc1` (stereo unspecified) as the compound, how does the outcome read?
A: inactive

Test system: P. aeruginosa pyoverdine, CAS absorbance 665 nm, 6 h
Experiment: as above
Conditions: not given
Method in brief: as §1

Q: With `N#CC(c1ccc(Cl)cc1)c1cccc(C(F)(F)F)n1` (stereo unspecified) as the compound, how does the AC50 read?
A: 22.9 µM

Q: For `N#CC(c1ccc(F)cc1)c1cccc(C(F)(F)F)n1` (stereo unspecified), which AC50 is on record?
A: 6.21 µM

Q: With `N#CC(c1cccc(Cl)n1)c1ccc(Cl)cc1F` (stereo unspecified) as the compound, how does the AC50 read?
A: 30.7 µM

Q: Which AC50 does the source give for `N#CC(c1cccc(C(F)(F)F)n1)c1ccc(Cl)cc1F` (stereo unspecified) here?
A: 14.6 µM

Q: Which AC50 does the source give for `N#CC(c1ccc(Cl)cc1)c1ncccc1Cl` (stereo unspecified) here?
A: 48.3 µM

Q: Which AC50 does the source give for `CCCCC(C#N)c1ccc(F)cc1` (stereo unspecified) here?
A: 27.7 µM

Q: Which AC50 does the source give for `N#CC(c1ccc(Cl)cc1)c1ccc(Cl)cn1` (stereo unspecified) here?
A: 17.7 µM

Q: With `N#CC(c1ccc(Cl)cc1)c1cccc(Cl)n1` (stereo unspecified) as the compound, how does the AC50 read?
A: 46.4 µM
